Data taken from ChEMBL document CHEMBL3627612, “Hirsutinolide Series Inhibit Stat3 Activity, Alter GCN1, MAP1B, Hsp105, G6PD, Vimentin, TrxR1, and Importin α-2 Expression, and Induce Antitumor Effects against Human Glioma” (J Med Chem, 2015).
The source made the active and inactive calls. No cut-off for these calls is given here.

Columns and labels:
U-251 [1] = experiment: Induction of apoptosis in human U251MG cells assessed as PARP level at 0.5 to 10 nM after 24 to 48 hrs by immunoblot analysis; format: functional, cell-based
Outline: (§1)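 U251MG human glioma cells (RPMI or DMEM, 10% FBS, 1% nonessential amino acids) treated for 24 or 48 h, with paclitaxel or staurosporine run alongside. Whole-cell lysates were prepared and analysed by SDS-PAGE and immunoblotting, probing for PARP and caspase 3 cleavage as apoptosis markers.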

U-251 [2] = experiment: Induction of apoptosis in human U251MG cells assessed as cleaved caspase 3 level at 0.5 to 10 nM after 24 to 48 hrs by immunoblot analysis; format: functional, cell-based; outline: as §1
[3] = Cytotoxicity against mouse NIH/3T3 cells after 72 hrs by cyquant cells; format: cell-based; details: NIH3T3, 72 h
Outline: (§2)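 CyQuant proliferation assay after 72 h compound exposure of cultured cells; relative viability normalized to DMSO-treated control; IC50 values derived. Glioma lines grown in RPMI or DMEM with 10% FBS and 1% nonessential amino acids.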

U-251 [4] = experiment: Antiproliferative activity against human U251MG cells at 5 uM for 72 hrs by cyquant assay; format: functional; outline: as §2
MDA-MB-231 [5] = experiment: Antiproliferative activity against human MDA-MB-231 cells at 5 uM for 72 hrs by cyquant assay; format: functional, cell-based
SF-295 = experiment: Antiproliferative activity against human SF295 cells at 5 uM for 72 hrs by cyquant assay; format: functional, cell-based
[6] = Cytotoxicity against mouse NIH/3T3 cells at 5uM after 72 hrs by cyquant cells; format: cell-based; details: nih3t3, 72 h; outline: as §2
[7] = target: Signal transducer and activator of transcription 3 (Mus musculus) (UniProt P42227); experiment: Inhibition of Stat3 dimer DNA binding activity in mouse NIH3T3/vSrc nuclear extract at 5 uM preincubated for 30 mins followed by addition of radiolabeled probe hSIE for 30 mins by EMSA
Chain of Signal transducer and activator of transcription 3 (Mus musculus) (P42227 whole entry): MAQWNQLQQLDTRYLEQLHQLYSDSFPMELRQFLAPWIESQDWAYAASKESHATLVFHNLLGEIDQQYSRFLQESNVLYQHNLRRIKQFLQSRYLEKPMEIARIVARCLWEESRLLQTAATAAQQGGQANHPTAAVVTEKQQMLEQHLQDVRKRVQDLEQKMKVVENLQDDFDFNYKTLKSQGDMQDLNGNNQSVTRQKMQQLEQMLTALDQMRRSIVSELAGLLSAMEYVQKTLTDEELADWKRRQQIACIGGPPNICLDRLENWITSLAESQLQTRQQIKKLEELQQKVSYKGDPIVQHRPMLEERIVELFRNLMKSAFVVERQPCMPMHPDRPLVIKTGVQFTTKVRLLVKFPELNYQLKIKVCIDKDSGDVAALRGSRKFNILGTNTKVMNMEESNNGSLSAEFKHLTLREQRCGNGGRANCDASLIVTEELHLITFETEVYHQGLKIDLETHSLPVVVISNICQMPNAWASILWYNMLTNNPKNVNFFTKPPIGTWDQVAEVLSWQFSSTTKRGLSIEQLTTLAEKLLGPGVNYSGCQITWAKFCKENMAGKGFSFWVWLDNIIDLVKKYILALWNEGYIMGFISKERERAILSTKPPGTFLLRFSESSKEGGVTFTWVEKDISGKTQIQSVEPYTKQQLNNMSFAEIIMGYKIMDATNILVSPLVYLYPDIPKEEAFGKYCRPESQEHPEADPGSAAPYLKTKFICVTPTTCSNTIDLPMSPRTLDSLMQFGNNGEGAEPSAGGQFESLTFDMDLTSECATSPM

[8] = target: Signal transducer and activator of transcription 1/ 3 (Mus musculus) (UniProt P42227+P42225); experiment: Inhibition of Stat1:Stat3 dimer DNA binding activity in EGF-stimulated mouse NIH3T3 nuclear extract expressing human EGFR assessed as residual activity at 5 uM preincubated for 30 mins followed by addition of radiolabeled probe hSIE for 30 mins by EMSA; format: cell-free
[9] = target: Signal transducer and activator of transcription 3 (Mus musculus) (UniProt P42227); experiment: Inhibition of Stat3 dimer DNA binding activity in EGF-stimulated mouse NIH3T3 nuclear extract expressing human EGFR assessed as residual activity at 5 uM preincubated for 30 mins followed by addition of radiolabeled probe hSIE for 30 mins by EMSA
[10] = target: T1, Signal transducer and activator of transcription 1 (Mus musculus) (UniProt P42225); experiment: Inhibition of Stat1 dimer DNA binding activity in EGF-stimulated mouse NIH3T3 nuclear extract expressing human EGFR assessed as residual activity at 5 uM preincubated for 30 mins followed by addition of radiolabeled probe hSIE for 30 mins by EMSA
T1 sequence (whole entry): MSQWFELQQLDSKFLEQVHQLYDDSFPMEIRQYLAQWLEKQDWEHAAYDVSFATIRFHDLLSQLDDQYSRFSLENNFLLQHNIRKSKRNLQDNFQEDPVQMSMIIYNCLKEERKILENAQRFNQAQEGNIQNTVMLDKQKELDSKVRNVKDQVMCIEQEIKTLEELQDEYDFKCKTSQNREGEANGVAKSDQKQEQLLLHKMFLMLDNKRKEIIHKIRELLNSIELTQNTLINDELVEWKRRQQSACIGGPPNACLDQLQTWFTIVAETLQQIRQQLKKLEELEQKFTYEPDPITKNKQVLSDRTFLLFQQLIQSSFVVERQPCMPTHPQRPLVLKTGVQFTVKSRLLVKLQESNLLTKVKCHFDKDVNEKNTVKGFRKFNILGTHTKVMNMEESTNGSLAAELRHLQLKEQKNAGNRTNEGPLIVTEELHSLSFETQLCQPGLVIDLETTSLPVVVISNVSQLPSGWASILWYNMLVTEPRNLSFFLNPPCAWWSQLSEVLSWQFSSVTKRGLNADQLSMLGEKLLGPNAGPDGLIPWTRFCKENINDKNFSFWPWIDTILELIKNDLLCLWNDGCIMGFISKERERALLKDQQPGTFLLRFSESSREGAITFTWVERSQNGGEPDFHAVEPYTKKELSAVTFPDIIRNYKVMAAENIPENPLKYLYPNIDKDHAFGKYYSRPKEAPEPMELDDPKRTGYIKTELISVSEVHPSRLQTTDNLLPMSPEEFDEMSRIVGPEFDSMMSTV

NIH3T3 [11] = experiment: Inhibition of Stat5 dimer DNA binding activity in EGF-stimulated mouse NIH3T3 nuclear extract expressing human EGFR at 5 uM preincubated for 30 mins followed by addition of radiolabeled probe MGFe for 30 mins by EMSA; format: cell-free
[12] = target: T1, Signal transducer and activator of transcription 1 (Mus musculus); experiment: Inhibition of Stat1 dimer DNA binding activity in EGF-stimulated mouse NIH3T3 nuclear extract expressing human EGFR at 5 uM preincubated for 30 mins followed by addition of radiolabeled probe hSIE for 30 mins by EMSA
[13] = target: T2, Signal transducer and activator of transcription 3 (Homo sapiens, UniProt P40763); experiment: Inhibition of Stat3 activity in human U251MG cells assessed as phosphorylated Stat3 level at 5 uM by immunoblot analysis; format: cell-based; details: U-251, TDE = time-dependent effect
T2 sequence (P40763 whole entry): as the sequence (P42227 whole entry) above, with D760E counted along it

[14] = target: T1, Signal transducer and activator of transcription 1 (Mus musculus); experiment: Modulation of EGF-induced Stat1 phosphorylation in mouse NIH3T3 cells expressing human EGFR at 5 uM preincubated for 3 hrs followed by stimulation with 1 ug/ml EGF for 12 mins by immunoblot analysis; format: cell-based
Outline: (§3)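 Whole-cell lysates of equal total protein from NIH3T3/hEGFR fibroblasts, pretreated with or without 5 μM compound (control 0.025% DMSO) for 3 h, then stimulated with 1 μg/ml EGF for 12 min. SDS-PAGE immunoblotting for pStat1/Stat1 and pStat5/Stat5 with β-actin or GAPDH loading controls. Representative of 2–4 independent determinations.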

NIH3T3 [15] = experiment: Modulation of EGF-induced Stat5 phosphorylation in mouse NIH3T3 cells expressing human EGFR at 5 uM preincubated for 3 hrs followed by stimulation with 1 ug/ml EGF for 12 mins by immunoblot analysis; format: cell-based; outline: as §3
[16] = target: Mitogen-activated protein kinase 1 and 3 (ERK2 and ERK1) (Mus musculus) (UniProt P63085+Q63844); experiment: Modulation of EGF-induced Erk1/2 phosphorylation in mouse NIH3T3 cells expressing human EGFR at 5 uM preincubated for 3 hrs followed by stimulation with 1 ug/ml EGF for 12 mins by immunoblot analysis; format: cell-based
Chain of Mitogen-activated protein kinase 1 and 3 (ERK2 and ERK1) (Mus musculus) (P63085 whole entry, looked up): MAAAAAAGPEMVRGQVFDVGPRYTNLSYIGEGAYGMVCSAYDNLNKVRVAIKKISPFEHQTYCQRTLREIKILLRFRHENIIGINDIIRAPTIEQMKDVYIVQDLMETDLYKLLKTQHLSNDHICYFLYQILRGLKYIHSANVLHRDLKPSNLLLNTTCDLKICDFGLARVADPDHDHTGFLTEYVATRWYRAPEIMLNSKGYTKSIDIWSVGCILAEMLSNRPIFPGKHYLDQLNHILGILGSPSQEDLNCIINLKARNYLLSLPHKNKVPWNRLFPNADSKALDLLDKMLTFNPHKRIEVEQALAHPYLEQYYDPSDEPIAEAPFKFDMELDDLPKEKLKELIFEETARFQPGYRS
Chain of Mitogen-activated protein kinase 1 and 3 (ERK2 and ERK1) (Mus musculus) (Q63844 whole entry, looked up): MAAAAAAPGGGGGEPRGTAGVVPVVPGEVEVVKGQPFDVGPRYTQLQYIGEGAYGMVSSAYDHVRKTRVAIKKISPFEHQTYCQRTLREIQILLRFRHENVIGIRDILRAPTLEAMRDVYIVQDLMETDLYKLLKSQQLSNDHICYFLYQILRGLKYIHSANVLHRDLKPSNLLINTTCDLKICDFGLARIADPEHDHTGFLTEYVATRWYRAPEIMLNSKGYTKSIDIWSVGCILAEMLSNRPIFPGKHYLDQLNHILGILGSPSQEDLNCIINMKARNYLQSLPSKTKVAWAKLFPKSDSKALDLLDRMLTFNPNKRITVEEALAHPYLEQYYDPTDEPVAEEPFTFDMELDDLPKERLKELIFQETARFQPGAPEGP
Outline: (§4)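 NIH3T3/hEGFR fibroblasts pretreated with or without 5 μM compound for 3 h, then stimulated with 1 μg/ml EGF for 12 min. Whole-cell lysates of equal total protein immunoblotted for phospho and total Stat3, Stat1, Stat5, Erk1/2. Controls were 0.025% DMSO-treated cells. Representative of 2–4 independent determinations.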

[17] = target: Signal transducer and activator of transcription 3 (Mus musculus) (UniProt P42227); experiment: Inhibition of EGF-induced Stat3 phosphorylation in mouse NIH3T3 cells expressing human EGFR at 5 uM preincubated for 3 hrs followed by stimulation with 1 ug/ml EGF for 12 mins by immunoblot analysis; format: cell-based; outline: as §4
[18] = target: RAC-alpha serine/threonine-protein kinase (Homo sapiens) (UniProt P31749); experiment: Modulation of Akt phosphorylation in human U251MG cells at 5 uM after 0.5 to 24 hrs by immunoblot analysis; format: cell-based; details: U-251
Chain of RAC-alpha serine/threonine-protein kinase (Homo sapiens) (P31749 whole entry): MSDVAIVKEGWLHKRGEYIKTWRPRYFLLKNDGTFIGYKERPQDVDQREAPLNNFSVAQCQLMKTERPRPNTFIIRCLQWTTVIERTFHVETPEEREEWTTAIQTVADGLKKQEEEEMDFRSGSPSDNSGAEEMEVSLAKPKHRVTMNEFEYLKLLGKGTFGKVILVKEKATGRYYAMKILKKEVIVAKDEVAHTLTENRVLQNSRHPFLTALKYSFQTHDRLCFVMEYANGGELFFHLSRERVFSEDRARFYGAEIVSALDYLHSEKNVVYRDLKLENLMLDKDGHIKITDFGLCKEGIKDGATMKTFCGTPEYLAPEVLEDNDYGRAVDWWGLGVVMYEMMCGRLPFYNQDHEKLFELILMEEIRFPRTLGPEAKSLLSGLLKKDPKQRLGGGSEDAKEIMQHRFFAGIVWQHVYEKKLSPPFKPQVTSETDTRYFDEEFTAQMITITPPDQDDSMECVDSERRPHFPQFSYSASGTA
Outline: (§5)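 U251MG cells treated with 5 μM compound for 0–24 h; whole-cell lysates of equal total protein immunoblotted. Controls were 0.025% DMSO-treated cells. Representative of 2–4 independent determinations.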

[19] = target: Mitogen-activated protein kinase; ERK1/ERK2 (Homo sapiens) (UniProt P27361+P28482); experiment: Modulation of Erk1/2 phosphorylation in human U251MG cells at 5 uM after 0.5 to 24 hrs by immunoblot analysis; format: cell-based; details: U-251
Chain of Mitogen-activated protein kinase; ERK1/ERK2 (Homo sapiens) (P27361 whole entry, looked up): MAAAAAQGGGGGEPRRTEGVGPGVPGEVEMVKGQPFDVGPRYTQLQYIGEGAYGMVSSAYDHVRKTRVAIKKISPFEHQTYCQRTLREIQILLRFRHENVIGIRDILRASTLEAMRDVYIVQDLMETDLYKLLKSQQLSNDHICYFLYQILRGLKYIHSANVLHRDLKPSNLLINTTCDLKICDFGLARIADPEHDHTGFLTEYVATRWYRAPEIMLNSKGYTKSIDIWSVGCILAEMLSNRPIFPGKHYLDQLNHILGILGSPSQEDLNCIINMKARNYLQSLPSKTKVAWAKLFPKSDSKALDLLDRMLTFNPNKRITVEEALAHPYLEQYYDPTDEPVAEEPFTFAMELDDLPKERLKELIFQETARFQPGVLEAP
Chain of Mitogen-activated protein kinase; ERK1/ERK2 (Homo sapiens) (P28482 whole entry, looked up): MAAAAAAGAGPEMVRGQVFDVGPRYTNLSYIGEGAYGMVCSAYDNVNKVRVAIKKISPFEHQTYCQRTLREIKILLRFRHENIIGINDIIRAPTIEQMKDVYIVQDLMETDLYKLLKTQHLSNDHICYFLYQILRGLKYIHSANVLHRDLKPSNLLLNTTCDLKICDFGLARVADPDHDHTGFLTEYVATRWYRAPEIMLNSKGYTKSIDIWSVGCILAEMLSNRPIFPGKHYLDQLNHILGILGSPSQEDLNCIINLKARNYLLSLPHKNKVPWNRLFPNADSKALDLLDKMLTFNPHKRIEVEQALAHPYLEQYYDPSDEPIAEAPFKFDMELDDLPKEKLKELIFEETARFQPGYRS
Outline: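 U251MG glioma cells (RPMI or DMEM, 10% FBS, 1% nonessential amino acids) treated with 5 μM compound for 0–24 h; 0.025% DMSO control. Whole-cell lysates of equal total protein immunoblotted for pErk1/2, Erk1/2, pJAK2 and JAK2 with β-actin or GAPDH loading controls. Representative of 2–4 independent determinations.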

U-251 [20] = experiment: Effect on SOCS3 expression in human U251MG cells at 5 uM after 0.5 to 24 hrs by immunoblot analysis; format: functional, cell-based; outline: as §5
U-251 [21] = experiment: Effect on PTP1B expression in human U251MG cells at 5 uM after 0.5 to 24 hrs by immunoblot analysis; format: functional, cell-based; outline: as §5
[22] = target: T2, Signal transducer and activator of transcription 3; experiment: Inhibition of orthovandate-induced Stat3 phosphorylation in human U251MG cells at 5 uM for 3 hrs by immunoblot analysis in presence of 10 to 300 uM orthovandate; format: cell-based; details: U-251
Outline: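 U251MG cells treated with 5 μM compound for 3 h without or with 10–300 μM Na3VO4. Whole-cell lysates of equal total protein immunoblotted for pStat3 and Stat3. Controls were 0.025% DMSO. Representative of 2–4 determinations.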

[23] = Antiproliferative activity against human U251MG cells for 72 hrs by cyquant assay; format: functional, cell-based; details: U-251, 72 h; outline: as §2
MDA-MB-231 [24] = experiment: Antiproliferative activity against human MDA-MB-231 cells for 72 hrs by cyquant assay; format: functional, cell-based; details: MDA-MB-231, 72 h; outline: as §2
[25] = Antiproliferative activity against human U373MG cells for 72 hrs by cyquant assay; format: functional, cell-based, U-373MG ATCC; details: U373 MG; outline: as §2
[26] = Antiproliferative activity against human SF295 cells for 72 hrs by cyquant assay; format: functional, cell-based; details: SF-295, 72 h; outline: as §2
U-251 [27] = experiment: Antimitotic activity in human U251MG cells assessed as defect in chromatid structure at 0.1 uM after 15 hrs confocal microscopic analysis; format: functional, cell-based
Outline: (§6)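 U251MG on coverslips synchronized by double thymidine block (2 mM), released 9 h, treated 15 h (8 μM; paclitaxel 100 nM). Fixed 4% paraformaldehyde, digitonin-permeabilized, BSA-blocked, stained for β-tubulin and MAP1B with DAPI counterstain; chromatid structure and segregation scored by confocal microscopy.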

U-251 [28] = experiment: Antimitotic activity in human U251MG cells assessed as defect in sister chromatid segragation at 0.1 uM after 15 hrs confocal microscopic analysis; format: functional, cell-based; outline: as §6
U-251 [29] = experiment: Induction of apoptosis in human U251MG cells assessed as PARP level at […] after 24 to 48 hrs by immunoblot analysis; format: functional, cell-based
U-251 [30] = experiment: Induction of apoptosis in human U251MG cells assessed as cleaved caspase-3 level at […] after 24 to 48 hrs by immunoblot analysis; format: functional, cell-based
[31] = target: T2, Signal transducer and activator of transcription 3; experiment: Inhibition of Stat3 activity in human U251MG cells assessed as phosphorylated Stat3 level at 5 uM after 0.5 to 24 hrs by immunoblot analysis; format: cell-based; details: U-251
Outline: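 U251MG cells treated with 5 μM compound for 0–24 h, or with 0–5 μM for 2 h. Whole-cell lysates immunoblotted for pStat3, Stat3, GAPDH. Control was 0.025% DMSO-treated cells.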

## CN[C@@H]1C[C@H]2O[C@@](C)([C@@H]1OC)n1c3ccccc3c3c4c(c5c6ccccc6n2c5c31)C(=O)NC4
U-251 [1]
  Activity: Active
U-251 [2]
  Activity: Active

## C/C=C(/C)C(=O)O[C@H]1C[C@@H](C)[C@]2(O)CC[C@](C)(/C=C3/OC(=O)C(COC(C)=O)=C31)O2
[3]
  IC50: 11.8 µM
U-251 [4]
  inhibition: Active
MDA-MB-231 [5]
  inhibition: Active
SF-295
  inhibition: Active
[6]
  Activity: Toxic
[7]
  inhibition: Active
[8]
  Activity: 61%
[9]
  Activity: 47%
[10]
  Activity: 60%
NIH3T3 [11]
  inhibition: inactive
[12]
  inhibition: inactive
[13]
  inhibition: tde
[14]
  inhibition: inactive
NIH3T3 [15]
  inhibition: inactive
[16]
  inhibition: inactive
[17]
  inhibition: Active
[18]
  Activity: inactive
[19]
  Activity: inactive
U-251 [20]
  Activity: inactive
U-251 [21]
  Activity: inactive
[22]
  inhibition: Active
[23]
  IC50: 3.3 µM
MDA-MB-231 [24]
  IC50: 7.4 µM
[25]
  IC50: 10.4 µM
[26]
  IC50: 8.6 µM

## CC(=O)O[C@H]1C(=O)[C@@]2(C)[C@H]([C@H](OC(=O)c3ccccc3)[C@]3(O)C[C@H](OC(=O)[C@H](O)[C@@H](NC(=O)c4ccccc4)c4ccccc4)C(C)=C1C3(C)C)[C@]1(OC(C)=O)CO[C@@H]1C[C@@H]2O
U-251 [27]
  Activity: Active
U-251 [28]
  Activity: Active
U-251 [29]
  Activity: Active
U-251 [30]
  Activity: Active

## CCC(C)C(=O)OCC1=C2/C(=C\[C@@]3(C)CC[C@](O)(O3)[C@H](C)C[C@@H]2O)OC1=O (stereo partly drawn)
[7]
  inhibition: Active
[31]
  inhibition: Active
